A short description of data set [1]: Lipophilicity, log P of the compound. It counts as physicochemical. The conditions noted are these: octanol/water.
Data set [2] can be described thus: Drug metabolism in dog hepatocytes assessed as glucuronidation. It counts as ADME, cell-based, Canis lupus familiaris, Hepatocyte.
A short description of data set [3]: Metabolic stability in rat microsomes assessed as compound metabolized after 30 mins. It counts as ADME, Microsome. The conditions noted are these: read-out: Drug metabolism. The gist of the method:
(§1)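 Compound incubated 30 min with liver microsomes from mouse, rat, dog or human. Percent of compound metabolized recorded, as mean (SEM, n).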

Data set [4] relates to Rattus norvegicus. Description: Toxicity in Zucker fa/fa rat assessed as change in body weight at 1 to 10 mg/kg, po. It counts as organism-based. The conditions noted are these: in vivo. Summed up:
(§2)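 Male Zucker fa/fa rats, 10 weeks old, given daily oral doses of 1, 3 or 10 mg/kg for 21 days. Body weight and food consumption tracked, with a reference agonist as positive control.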

The nature of data set [5]: Metabolic stability in mouse microsomes assessed as compound metabolized after 30 mins. The conditions noted are these: read-out: Drug metabolism. It counts as ADME, Microsome. The gist of the method:
as §1

In data set [6] the target is T1, Free fatty acid receptor 1 (Homo sapiens, UniProt O14842). Description: Agonist activity at human GPR40 receptor expressed in HEK293 cells assessed as increase in intracellular calcium flux after 2.5 hrs measured over 3 mins in presence of 0.1% serum albumin by calcium 4 dye-based FLIPR assay. It counts as functional, cell-based. (In general: A change in cytosolic calcium serves as a functional read-out for many receptors and channels.)
T1 sequence (O14842 whole entry): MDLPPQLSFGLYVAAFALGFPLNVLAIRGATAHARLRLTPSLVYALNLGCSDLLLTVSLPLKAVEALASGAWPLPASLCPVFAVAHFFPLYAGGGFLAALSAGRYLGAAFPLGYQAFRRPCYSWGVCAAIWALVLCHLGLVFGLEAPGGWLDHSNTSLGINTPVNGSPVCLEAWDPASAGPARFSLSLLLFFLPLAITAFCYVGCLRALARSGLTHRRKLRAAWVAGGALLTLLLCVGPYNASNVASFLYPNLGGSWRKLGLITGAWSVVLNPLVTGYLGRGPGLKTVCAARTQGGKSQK

A short description of data set [7]: Half life in Beagle dog at 3 mg/kg, po. It counts as ADME, organism-based, Canis lupus familiaris. The conditions noted are these: in vivo.
Data set [8] is described as follows: AUC (0 to 24 hrs) in Sprague-Dawley rat at 500 mg/kg, po. It counts as ADME, organism-based. Details: dose 500 mg/kg, time < 24 hr, route oral. The conditions noted are these: in vivo.
Data set [9] is described as follows: Tmax in Beagle dog at 100 mg/kg, po. It counts as ADME, organism-based, Canis lupus familiaris. The conditions noted are these: in vivo. Summed up:
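Dogs dosed orally at 30, 100 or 300 mg/kg, N = 2 per dose.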

The test system of data set [10] is 3T3-L1. Description: Induction of adipogenesis in mouse 3T3L1 cells. It counts as functional, cell-based. Summed up:
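Adipogenesis was assessed in 3T3-L1 cells.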

The nature of data set [11]: Cmax in Beagle dog at 30 mg/kg, po. It counts as ADME, organism-based, Canis lupus familiaris. Details: dose 30 mg/kg, route oral. The conditions noted are these: in vivo.
Data set [12] can be described thus: Intrinsic clearance in human microsomes. It counts as ADME, Microsome.
The nature of data set [13]: AUC (0 to 24 hrs) in Sprague-Dawley rat at 10 mg/kg, po. It counts as ADME, organism-based. Details: dose 10 mg/kg, time < 24 hr, route oral. The conditions noted are these: in vivo.
Data set [14] in a line: Metabolic stability in human microsomes assessed as compound metabolized after 30 mins. It counts as ADME, Microsome. The conditions noted are these: read-out: Drug metabolism. The gist of the method:
as §1

The nature of data set [15]: Initial plasma concentration in Sprague-Dawley rat at 1 mg/kg, iv. It counts as ADME, organism-based.
Data set [16] has as its target T1, Free fatty acid receptor 1. Description: Agonist activity at human GPR40 receptor expressed in HEK293 cells assessed as increase in intracellular calcium flux after 2.5 hrs measured over 3 mins by calcium 4 dye-based FLIPR assay relative to linoleic acid. It counts as functional, cell-based. Details: Activity: concentration or dose not given beside the values. The gist of the method:
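Human GPR40 calcium flux was read on FLIPR. Percent stimulation is expressed against the response to 100 uM linoleic acid.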

A short description of data set [17]: Tmax in Sprague-Dawley rat at 10 mg/kg, po. It counts as ADME, organism-based. The conditions noted are these: in vivo.
Data set [18] concerns Rattus norvegicus. Description: Toxicity in Zucker fa/fa rat assessed as alteration in food consumption at 1 to 10 mg/kg, po. It counts as organism-based. The conditions noted are these: in vivo. The gist of the method:
as §2

A short description of data set [19]: AUC (0 to 24 hrs) in Beagle dog at 30 mg/kg, po. It counts as ADME, organism-based, Canis lupus familiaris. Details: dose 30 mg/kg, time < 24 hr, route oral. The conditions noted are these: in vivo.
Data set [20] has as its target Voltage-gated inwardly rectifying potassium channel KCNH2 (Homo sapiens, UniProt Q12809). Description: Inhibition of human ERG at 100 uM.
Data set [21] can be described thus: AUC (0 to 24 hrs) in Sprague-Dawley rat at 100 mg/kg, po. It counts as ADME, organism-based. Details: dose 100 mg/kg, time < 24 hr, route oral. The conditions noted are these: in vivo.
Data set [22] has as its system Rattus norvegicus. Description: Antidiabetic activity in po dosed Zucker fa/fa rat assessed as reduction in blood glucose AUC administered for 1 day followed by OGTT at 1 hr after compound dosing and measured 60 mins post glucose challenge by oral glucose tolerance test. It counts as functional. Summed up:
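Male Zucker fa/fa rats, 10 weeks old, were dosed orally at 1, 3 and 10 mg/kg. The OGTT was run 1 h after dosing with an oral glucose challenge of 2 g/kg. The glucose AUC was calculated, and a dose-response curve gave the ED90.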

Molecules are shown by their SMILES. Calls of active or inactive are those of the source. The rule behind the calls is not given here.

Results on one compound are retold here after ChEMBL document CHEMBL4024777, “Discovery of LY3104607: A Potent and Selective G Protein-Coupled Receptor 40 (GPR40) Agonist with Optimized Pharmacokinetic Properties to Support Once Daily Oral Treatment in Patients with Type 2 Diabetes Mellitus” (J Med Chem, 2018).

The term logP denotes the decadic logarithm of the partition coefficient of the neutral form, usually between octanol and water. What is called half-life is how long it takes for the measured level to halve. As a reminder, the AUC(0-t) is exposure summed from dosing to a finite time, without extrapolation to infinity. A word on the Tmax: it is the time at which the peak concentration occurs. The Cmax is the highest concentration seen after dosing.

Chain of Voltage-gated inwardly rectifying potassium channel KCNH2 (Q12809 whole entry): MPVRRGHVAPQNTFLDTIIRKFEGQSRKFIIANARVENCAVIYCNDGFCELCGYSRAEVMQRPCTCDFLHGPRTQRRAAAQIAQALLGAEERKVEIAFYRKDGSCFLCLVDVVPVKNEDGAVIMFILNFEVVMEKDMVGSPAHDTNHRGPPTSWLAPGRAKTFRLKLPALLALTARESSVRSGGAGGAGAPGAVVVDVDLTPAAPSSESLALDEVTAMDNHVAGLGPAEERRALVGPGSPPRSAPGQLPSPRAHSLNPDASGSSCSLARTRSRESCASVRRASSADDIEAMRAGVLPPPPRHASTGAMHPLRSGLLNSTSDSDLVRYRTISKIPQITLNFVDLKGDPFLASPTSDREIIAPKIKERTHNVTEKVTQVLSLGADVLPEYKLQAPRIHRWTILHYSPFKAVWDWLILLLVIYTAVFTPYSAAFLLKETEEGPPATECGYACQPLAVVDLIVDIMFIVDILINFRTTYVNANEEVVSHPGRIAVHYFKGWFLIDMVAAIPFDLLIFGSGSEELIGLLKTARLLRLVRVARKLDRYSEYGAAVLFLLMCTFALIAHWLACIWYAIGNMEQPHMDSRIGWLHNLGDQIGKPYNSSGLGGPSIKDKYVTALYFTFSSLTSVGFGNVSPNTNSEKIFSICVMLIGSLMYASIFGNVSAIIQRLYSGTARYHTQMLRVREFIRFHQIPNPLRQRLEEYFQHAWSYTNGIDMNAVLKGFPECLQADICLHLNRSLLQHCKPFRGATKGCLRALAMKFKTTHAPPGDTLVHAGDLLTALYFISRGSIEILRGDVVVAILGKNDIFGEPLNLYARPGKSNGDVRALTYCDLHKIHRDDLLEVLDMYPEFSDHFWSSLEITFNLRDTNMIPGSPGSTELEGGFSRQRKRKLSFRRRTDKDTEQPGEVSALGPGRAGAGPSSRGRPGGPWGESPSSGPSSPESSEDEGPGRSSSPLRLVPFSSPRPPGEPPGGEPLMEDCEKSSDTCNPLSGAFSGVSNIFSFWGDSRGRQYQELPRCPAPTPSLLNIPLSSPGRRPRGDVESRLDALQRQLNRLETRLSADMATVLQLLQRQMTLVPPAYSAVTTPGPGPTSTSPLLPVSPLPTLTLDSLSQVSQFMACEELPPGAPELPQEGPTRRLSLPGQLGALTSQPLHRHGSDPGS

Regarding `CC#C[C@@H](CC(=O)O)c1ccc(OCc2ccc3nc(-c4c(C)cccc4C)nn3c2)cc1`, the log partition coefficient (logP) in data set [1] is 4.8. Moreover, in data set [2], the Drug metabolism result is “Metabolite_Detected”. For the same compound, the metabolised at 0.5 h was 10% in [3], 7% in data set [5] and 5% in [14]. In addition, the Activity entry in [4] is “Non-Toxic”; in data set [16], 54%; in data set [18], “Non-Toxic”. The result in data set [6] was Active. In data set [7], this compound gave a half-life of 5.49 h. The exposure AUC(0-t) at 24 h in data set [8] came to 4790 µg·h/mL; in [13] it was 215 µg·h/mL; in [19], 120 µg·h/mL; in data set [21], 2870 µg·h/mL. Moreover, the time to peak (Tmax) in [9] stood at 3 h; in [17], 4 h. In addition, in [10], the result was inactive. For the same compound, in data set [11], the Cmax came out at 126 µg/mL. The same compound returned a K in data set [12] of under 0.0009 h⁻¹. For the same compound, the C0 in data set [15] is 4.34 µg/mL. In data set [20], the “inhibition (INH)” value is given as “Not Active”. Also, the ED90 in [22] stood at 4.1 mg/kg.
